This note sets out measurements from PubChem BioAssay.

Assay [1] is described as follows: inhibitors of TNFa-induced NFkB p65 translocation, primary screen, imaging, HUVEC, MLSMR starter and 10KST1 sets (AID 438;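 active = inhibition above 20% together with a positive visual image hit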;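 note: compound added about 3h40 before a 20 min TNFalpha stimulation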;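 for inhibition: signal is the nuclear over cytoplasmic p65 intensity ratio per well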). Particulars: HUVEC TNFa-induced p65 nuclear translocation; cell count: measured here: nuclei count (cytotoxicity indicator), at 2.08 µM; inhibition: at 2 µM, stronger effect = higher value, 0% TNFa-plus-vehicle, 100% no-TNFa wells.
Assay [2] is described as follows: reduction of polyQ htt aggregates in cells – imaging, exon1htt(103Q)mCFP cells, high-content imaging, primary screen (AID 483;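 active = visual image review flags a hit and inhibition of aggregation exceeds 20%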;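 note: compound exposure lasted 3 days before fixation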;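 for nuclei count: percent of the per-plate median nuclei count of sample wells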). Conditions: exon1htt(103Q)mCFP cell line, aggregate imaging, at 2 µM; inhibition of aggregation: stronger effect = higher value; nuclei count: measured here: cell count, toxicity.
Assay [3] is described as follows: endothelial E-selectin expression blockers – imaging, HUVEC, immunofluorescence, MLSMR starter and 10KST1 sets, primary screen (AID 487;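 active = visually confirmed hit in the image check and inhibition above 20%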;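 for inhibition: signal is fraction of cell area covered by stained E-selectin grains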;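 for nuclei count: 100% = median nuclei count of all wells on the same plate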). Conditions: HUVEC TNFalpha-induced E-selectin immunofluorescence imaging, at 2 µM; inhibition: stronger effect = higher value; nuclei count: measured here: cell number, toxicity.
Assay [4] deals with Voltage-gated potassium channel subunit beta-2 (Rattus norvegicus) (UniProt P62483). As to the kind of experiment: inhibitors of rat Kvbeta2 reductase activity – biochemical, NADPH fluorescence, primary screen (AID 622;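 active = fluorescence slope higher than the sample average by over 3 SD, cut at about -0.22 in these data, passing the limit was not always enough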;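 note: slope of raw intensity against log time taken from 70 to 1610 s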). Particulars: recombinant KvBeta, 4-cyanobenzaldehyde reduction, at 10 µM, stronger effect = higher value.
Assay [5] shares this target. Description: enhancers of rat Kvbeta2 NADPH turnover – biochemical, NADPH fluorescence, primary screen (AID 623).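 Note: fluorescence intensity change per second fitted from 20 to 320 s.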 Conditions: Recombinant KvBeta, NADPH fluorescence decrease slope, 10 min; at 10 µM; stronger effect = lower value.
Assay [6] has as its target Muscarinic acetylcholine receptor M4 (Homo sapiens) (UniProt P08173). As to the kind of experiment: M4-linked GIRK flux change, two-sided – cell-based, HEK293 M4/GIRK, thallium flux, BTC-AM, M4 allosteric agonist project, primary screen (AID 625;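 active = fluorescence slope after compound addition differing from the mean of all tested samples at 99.7% confidence, mostly higher but some lower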;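 note: thallium influx through GIRK channels coupled to M4 in HEK293 cells with BTC-AM dye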). Conditions: at 10 µM, actives lie on both sides. The gist of the method:
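Material – HEK293 cells with M4 receptor and GIRK channels · Buffer or medium – pH 7.3 thallium assay buffer · Doses – one dose, 10 µM final · Timing – cells overnight at 37 °C, BTC-AM loading 1 h, reads 2 min total · Measured by – kinetic fluorescence with BTC-AM dye · Controls – carbachol and DMSO controls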

The nature of assay [7]: blockers of RIG-like receptor reporter activation – cell-based, Sendai virus stimulus, luciferase, 10K MLSCN set, TLR/RLR signaling modifier project, primary screen (AID 602276;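 active = inhibition at or above 50% at 10 µM; inactive = inhibition below 50%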;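 note: firefly luciferase from ISG56 promoter only with Renilla not read in this screen; 0% = Sendai virus plus DMSO and 100% = medium plus DMSO without virus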). Conditions: HEK293 RL24 IRF3 luciferase reporter, at 10 µM, stronger effect = higher value. On the technique in general: A reporter such as luciferase makes a cellular process visible.
Assay [8] in a line: TLR3 IRF3 reporter activation blockers – cell-based, poly I:C stimulus, luciferase, 10K MLSCN set, primary screen (AID 602277;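 active = inhibition of the reporter signal at or above 50%; inactive = inhibition below 50%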). Particulars: HEK293-TLR3 RL24 IRF3 luciferase reporter, at 10 µM, stronger effect = higher value.

Active and inactive are the calls of the source.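 Rule for the calls, unless noted: active = NADPH fluorescence slope more negative than the mean of all samples by about 3 SD, 99.7% confidence; inactive = the rest.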

Sequence of Muscarinic acetylcholine receptor M4 (Homo sapiens) (P08173 whole entry, looked up): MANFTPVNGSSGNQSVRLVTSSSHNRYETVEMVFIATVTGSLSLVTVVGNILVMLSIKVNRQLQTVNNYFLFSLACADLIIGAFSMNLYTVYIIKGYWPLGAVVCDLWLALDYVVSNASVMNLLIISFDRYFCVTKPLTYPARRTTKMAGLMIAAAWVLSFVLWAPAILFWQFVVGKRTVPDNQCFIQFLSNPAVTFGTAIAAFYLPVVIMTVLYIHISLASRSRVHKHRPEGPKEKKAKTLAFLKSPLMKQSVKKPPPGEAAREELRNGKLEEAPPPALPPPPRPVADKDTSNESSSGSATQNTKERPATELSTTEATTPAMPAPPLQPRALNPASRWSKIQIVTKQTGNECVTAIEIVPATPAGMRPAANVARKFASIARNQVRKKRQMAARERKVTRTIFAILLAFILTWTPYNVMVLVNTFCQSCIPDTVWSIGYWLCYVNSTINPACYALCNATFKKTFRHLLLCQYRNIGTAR
Sequence of Voltage-gated potassium channel subunit beta-2 (Rattus norvegicus) (P62483 whole entry, looked up): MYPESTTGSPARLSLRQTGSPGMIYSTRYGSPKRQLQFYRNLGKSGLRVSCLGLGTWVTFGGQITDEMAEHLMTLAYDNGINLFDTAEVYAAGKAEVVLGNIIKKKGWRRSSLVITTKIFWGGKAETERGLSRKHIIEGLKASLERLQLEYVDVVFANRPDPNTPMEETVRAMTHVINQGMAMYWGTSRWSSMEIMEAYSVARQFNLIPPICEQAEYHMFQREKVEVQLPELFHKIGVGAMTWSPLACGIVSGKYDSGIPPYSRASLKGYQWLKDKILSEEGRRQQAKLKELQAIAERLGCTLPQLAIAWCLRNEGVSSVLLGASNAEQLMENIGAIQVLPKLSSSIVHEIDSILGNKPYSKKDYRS

In general, inhibition refers to the drop in the measured response relative to a control, in per cent. As for `COc1ccc(CN2CC(C(=O)NCCCOC(C)C)CC2=O)cc1` (centres undefined), the cell count in assay [1] was 766. Moreover, the inhibition was -12.7% (inactive) in assay [1], -63.4% (inactive) in assay [3], -10% (inactive) in assay [7] and -6.2% (inactive) in assay [8]. The inhibition of aggregation in assay [2] was -17.1% (inactive). Also, the nuclei count in assay [2] was found to be 102%; in assay [3] it was 122%. Besides, the fluorescence slope in assay [4] was -0.522 (inactive); in assay [6], 0.00604 (inactive). Besides, the NADPH fluorescence slope in assay [5] is -6.3e-05 (inactive).

Take `COc1ccc(N2CCC(CNS(=O)(=O)c3cccc(C(F)(F)F)c3)C2)cc1` (centres undefined): the cell count in assay [1] was found to be 385. The inhibition in assay [1] was 5.3% (inactive); in assay [3], -33.3% (inactive); in assay [7], 7.7% (inactive); in assay [8], 2.96% (inactive). Moreover, the inhibition of aggregation in assay [2] was 30.1% (active). In addition, the nuclei count in assay [2] worked out at 92.1%; in assay [3] it was 132%. Further, the fluorescence slope in assay [4] was -0.494 (inactive); in assay [6], 0.00389 (inactive). Also, the NADPH fluorescence slope in assay [5] was -0.000248 (inactive).

For the compound `CN(C)c1ccc(/C=C/C(O)=C2/C(=O)N(C)C3(C)CC2c2ccccc2O3)cc1` (centres undefined), the cell count in assay [1] was 356. Also, the inhibition is -0.4% (inactive) in assay [1], -68% (inactive) in assay [3], 1.4% (inactive) in assay [7] and 23.4% (inactive) in assay [8]. Further, the inhibition of aggregation in assay [2] is -5.2% (inactive). Also, the nuclei count in assay [2] is 102%; in assay [3] it was 115%. For the same compound, the fluorescence slope in assay [4] was -0.521 (inactive); in assay [6], 0.0126 (active). The NADPH fluorescence slope in assay [5] was -2e-07 (inactive).

Consider `COC(=O)C1=C(C)NC(C)=C(C(=O)OC)C1c1cc2cc(C)ccc2[nH]c1=O`, for which the cell count in assay [1] turned out to be 509. The inhibition in assay [1] is 11.1% (inactive); in assay [3], -103% (inactive); in assay [7], 18.9% (inactive); in assay [8] it was 30.9% (inactive). Also, the inhibition of aggregation in assay [2] is -7.7% (inactive). Further, the nuclei count is 102% in assay [2] and 136% in assay [3]. The fluorescence slope is -0.493 (inactive) in assay [4] and 0.00508 (inactive) in assay [6]. For the same compound, the NADPH fluorescence slope in assay [5] is -2.9e-05 (inactive).

On to `COc1ccc2nc(NC(=O)CSc3nnc(-c4ccoc4C)n3C)sc2c1`, for which, in assay [1], the cell count is 392. Also, the inhibition in assay [1] is 9.9% (inactive); in assay [3] it was -28.8% (inactive); in assay [7], -11.5% (inactive); in assay [8], -48.5% (inactive). Also, in assay [2], the inhibition of aggregation was -2.4% (inactive). Moreover, the figures for the nuclei count in assay [2] and in assay [3] were 97.8% and 104%, respectively. The fluorescence slope is -0.563 (inactive) in assay [4] and 0.00441 (inactive) in assay [6]. The NADPH fluorescence slope in assay [5] was -2.5e-05 (inactive).

`O=C(NCc1ccco1)C1CCN(S(=O)(=O)N2CCC3(CC2)OCCO3)CC1`: in assay [1], the cell count came out at 358. Also, the inhibition in assay [1] was 5.3% (inactive); in assay [3], 18% (inactive); in assay [7] it was 0.326% (inactive); in assay [8], 6.88% (inactive). Moreover, in assay [2], the inhibition of aggregation is 28.1% (inactive). The nuclei count in assay [2] is 84.3%; in assay [3] it was 72.6%. In addition, the fluorescence slope is -0.317 (inactive) in assay [4] and 0.00611 (inactive) in assay [6]. Besides, in assay [5], the NADPH fluorescence slope was -3.5e-05 (inactive).

Take `Cc1cc(N2C(=O)C3C4C=CC(C4)C3C2=O)ccc1Br` (centres undefined): the cell count in assay [1] is 775. Besides, the inhibition is 18.7% (inactive) in assay [1], 98.6% (active) in assay [3], -31.9% (inactive) in assay [7] and 100% (active) in assay [8]. In addition, in assay [2], the inhibition of aggregation was 0.6% (inactive). The nuclei count in assay [2] stood at 110%; in assay [3], 42%. Further, the fluorescence slope in assay [4] is -0.502 (inactive); in assay [6], 0.00619 (inactive). In addition, in assay [5], the NADPH fluorescence slope is -5.3e-05 (inactive).

Consider `COc1ccc(C2c3c(-c4ccccc4O)n[nH]c3C(=O)N2CCc2ccc(OC)c(OC)c2)cc1` (centres undefined), for which, in assay [1], the cell count came to 644. Further, the inhibition is -22.4% (inactive) in assay [1], -37.6% (inactive) in assay [3], 17.4% (inactive) in assay [7] and 21.5% (inactive) in assay [8]. Besides, the inhibition of aggregation in assay [2] was 17.2% (inactive). Also, the figures for the nuclei count in assay [2] and in assay [3] were 68.1% and 114%, respectively. For the same compound, the results for the fluorescence slope in assay [4] and in assay [6] were -0.616 (inactive) and 0.00748 (inactive), respectively. Also, the NADPH fluorescence slope in assay [5] is 5.9e-06 (inactive).

Turning to `Cc1nn(Cc2ccccc2)c(C)c1NC(=O)CCC(=O)O`, the cell count in assay [1] worked out at 667. In addition, the inhibition was 23.6% (active) in assay [1], 17.9% (inactive) in assay [3], -5.04% (inactive) in assay [7] and -12.9% (inactive) in assay [8]. Further, the inhibition of aggregation in assay [2] is -6.6% (inactive). In addition, the nuclei count stood at 112% in assay [2] and 105% in assay [3]. Moreover, the fluorescence slope in assay [4] was -0.49 (inactive); in assay [6], 0.00488 (inactive). For the same compound, the NADPH fluorescence slope in assay [5] was 1.1e-05 (inactive).

Take `CCOC(=O)C1C(=O)OC(C)(C)C1C(C)C(=O)c1ccc(OC)cc1` (centres undefined): the cell count in assay [1] was found to be 605. Moreover, the inhibition was -6.4% (inactive) in assay [1], 3.9% (inactive) in assay [3], 21.2% (inactive) in assay [7] and 23.4% (inactive) in assay [8]. In assay [2], the inhibition of aggregation is -4.2% (inactive). Moreover, the nuclei count worked out at 42.1% in assay [2] and 92.7% in assay [3]. Moreover, the fluorescence slope in assay [4] was -0.47 (inactive); in assay [6], 0.00448 (inactive). For the same compound, in assay [5], the NADPH fluorescence slope was 3.2e-06 (inactive).

As for `Cc1ncc(CO)c2c1OC(C)(C)OC2`, the cell count in assay [1] amounted to 373. Besides, the inhibition was 2.5% (inactive) in assay [1], -39.2% (inactive) in assay [3], 8.62% (inactive) in assay [7] and 15.1% (inactive) in assay [8]. The inhibition of aggregation in assay [2] is -26.3% (inactive). For the same compound, the results for the nuclei count in assay [2] and in assay [3] were 106% and 97.7%, respectively. In addition, the fluorescence slope is -0.515 (inactive) in assay [4] and 0.00488 (inactive) in assay [6]. In addition, in assay [5], the NADPH fluorescence slope is -0.0002 (inactive).

In the case of `O=C(CN1CCOCC1)Nc1cccc(C(=O)Nc2cccc(C(F)(F)F)c2)c1`, the cell count in assay [1] was 199. For the same compound, the inhibition in assay [1] was 4.3% (inactive); in assay [3], 1.6% (inactive); in assay [7], 7.38% (inactive); in assay [8] it was -4.66% (inactive). Moreover, in assay [2], the inhibition of aggregation was 12.5% (inactive). In addition, the nuclei count in assay [2] was found to be 90.7%; in assay [3], 89.1%. Also, the fluorescence slope in assay [4] is -0.574 (inactive); in assay [6] it was 0.0065 (inactive). In addition, the NADPH fluorescence slope in assay [5] is -6e-05 (inactive).

For the compound `CCOC(=O)c1cc2sccc2n1CC(=O)Nc1ccc2c(c1)OCCO2`, the cell count in assay [1] came out at 513. The inhibition in assay [1] was -14.9% (inactive); in assay [3], 12.2% (inactive); in assay [7], -5.94% (inactive); in assay [8], -4.31% (inactive). The inhibition of aggregation in assay [2] is -25.9% (inactive). For the same compound, the nuclei count worked out at 108% in assay [2] and 117% in assay [3]. Also, the fluorescence slope in assay [4] was -0.61 (inactive); in assay [6], 0.00667 (inactive). In addition, in assay [5], the NADPH fluorescence slope was 4.2e-06 (inactive).

In the case of `CCn1ncc(C2=NOC(C(=O)NCc3ccccc3)C2)c1C` (centres undefined), the cell count in assay [1] worked out at 309. For the same compound, the inhibition in assay [1] was -20.8% (inactive); in assay [3], -53.2% (inactive); in assay [7] it was 17.4% (inactive); in assay [8] it was 73.3% (active). Besides, the inhibition of aggregation in assay [2] was -64.1% (inactive). In addition, the nuclei count came out at 2.2% in assay [2] and 105% in assay [3]. Besides, the results for the fluorescence slope in assay [4] and in assay [6] were -0.446 (inactive) and 0.00637 (inactive), respectively. The NADPH fluorescence slope in assay [5] is 3.3e-05 (inactive).
